Experimental data as given in ChEMBL document CHEMBL4837219, “Chemical modification of NSC12 leads to a specific FGF-trap with antitumor activity in multiple myeloma” (Eur J Med Chem, 2021).
pIC50, pKd: −log10 of the molar value. Active and inactive are the calls of the source. No cut-off for these calls is given here.

What was measured:
KMS-11 [1] = assay: Trapping activity at FGF in human KMS-11 cells assessed as inhibition of FGFR3 phosphorylation at 6 uM measured after 6 hrs by western blot analysis; type: cell-based
Summary of the method: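 KMS-11 cells treated for 6 h with compound at 6.0 µM, then lysed in NP-40 buffer containing orthovanadate and protease inhibitors. Phospho-FGFR3 detected by western blot with anti-phospho-Y724 antibody, using β-actin or α-tubulin as loading control. Result expressed as % inhibition of FGFR3 phosphorylation by densitometry.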

KMS-11 [2] = assay: Antiproliferative activity against human KMS-11 cells assessed as reduction in cell viability incubated for 48 hrs by propidium iodide staining-based flow cytometric analysis; type: functional; conditions: KMS-11, 48 h
Summary of the method: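 KMS-11 cells (maintained in RPMI1640 with 10% heat-inactivated FBS and 2.0 mM glutamine) exposed to increasing concentrations of compound for 48 h. Viable PI-negative cells counted by flow cytometry using the analyzer's absolute counting function. IC50 is the concentration giving 50% inhibition of proliferation, taken as the mean of at least 2 experiments run in triplicate.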

[3] = target: Fibroblast growth factor 2 (Homo sapiens, UniProt P09038); assay: Binding affinity to FGF2 (unknown origin) by sensor chip immobilization based surface plasmon resonance analysis
OPM-2 [4] = assay: Trapping activity at FGF in human OPM-2 cells assessed as inhibition of FGFR3 phosphorylation at 6 uM measured after 6 hrs by westernblot analysis; type: cell-based
Summary of the method: (§1)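 Cells cultured in RPMI1640 with 10% FBS and 2.0 mM glutamine, then treated 6 h with 6 µM compound. Washed in cold PBS and lysed in NP-40 buffer (20 mM Tris-HCl pH 8, 1 mM orthovanadate, protease inhibitors). Bradford used to normalize protein. Blots probed for phospho-FGFR3 (Y724), with β-actin or α-tubulin as loading control; percent inhibition read by densitometry.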

RPMI-8226 [5] = assay: Trapping activity at FGF in human RPMI-8226 cells assessed as inhibition of FGFR3 phosphorylation at 6 uM measured after 6 hrs by westernblot analysis; type: cell-based; summary of the method: as §1
U-266 [6] = assay: Trapping activity at FGF in human U-266 cells assessed as inhibition of FGFR3 phosphorylation at 6 uM measured after 6 hrs by westernblot analysis; type: cell-based; summary of the method: as §1
[7] = target: T1, Estrogen receptor (Homo sapiens) (UniProt P03372); assay: Displacement of [3H]estradiol from human full length recombinant ERalpha expressed in baculovirus-infected Sf9 cells at 5 uM incubated for 120 mins by radiometric scintillation counting analysis
T1 sequence (whole entry): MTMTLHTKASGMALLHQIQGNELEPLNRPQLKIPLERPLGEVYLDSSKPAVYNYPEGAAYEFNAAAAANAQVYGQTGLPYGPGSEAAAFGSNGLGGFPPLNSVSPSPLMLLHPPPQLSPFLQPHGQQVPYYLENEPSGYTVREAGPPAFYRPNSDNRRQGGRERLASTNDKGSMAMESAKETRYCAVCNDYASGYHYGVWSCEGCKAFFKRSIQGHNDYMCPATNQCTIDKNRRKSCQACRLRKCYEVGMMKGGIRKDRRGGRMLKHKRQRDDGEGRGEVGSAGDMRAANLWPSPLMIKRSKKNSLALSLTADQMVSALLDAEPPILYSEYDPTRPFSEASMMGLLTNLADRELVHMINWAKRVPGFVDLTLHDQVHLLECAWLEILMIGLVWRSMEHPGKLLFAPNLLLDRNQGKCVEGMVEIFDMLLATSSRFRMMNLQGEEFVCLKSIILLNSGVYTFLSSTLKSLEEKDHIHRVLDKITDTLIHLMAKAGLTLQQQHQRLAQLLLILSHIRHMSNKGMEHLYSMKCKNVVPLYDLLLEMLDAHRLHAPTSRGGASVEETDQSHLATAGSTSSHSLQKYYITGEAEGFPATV
Summary of the method: (§2)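 Radioligand competition binding to human ERα or ERβ, run as an outsourced panel assay. Readout is % inhibition of specific [3H]estradiol binding at 5.0 and 50 µM compound. Run in duplicate, and the mean of the duplicates is reported.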

[8] = target: T1, Estrogen receptor (Homo sapiens); assay: Displacement of [3H]estradiol from human full length recombinant ERalpha expressed in baculovirus-infected Sf9 cells at 50 uM incubated for 120 mins by radiometric scintillation counting analysis; summary of the method: as §2
[9] = target: Estrogen receptor beta (Homo sapiens) (UniProt Q92731); assay: Displacement of [3H]estradiol from human full length recombinant ERbeta expressed in baculovirus-infected Sf9 cells at 5 uM incubated for 120 mins by radiometric scintillation counting analysis; summary of the method: as §2
[10] = target: Estrogen receptor beta (Homo sapiens) (UniProt Q92731); assay: Displacement of [3H]estradiol from human full length recombinant ERbeta expressed in baculovirus-infected Sf9 cells at 50 uM incubated for 120 mins by radiometric scintillation counting analysis; summary of the method: as §2
KMS-11 [11] = assay: Antitumor activity against human KMS-11 cells xenografted in NOD-SCID mouse assessed as tumor growth inhibition at 7.5 mg/kg, ip administered every other day measured at day 17 post-tumor implantation by caliper analysis; type: functional, organism-based
Summary of the method: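 Female NOD/SCID mice, six to eight weeks old, injected s.c. with 5 × 10^6 KMS-11 cells in PBS. Once tumors were palpable (10 days), mice were randomized and given 7.5 mg/kg i.p. every other day, with DMSO as vehicle control; n = 5 per group. Tumor volume from caliper measurements, V = (D × d²)/2. Tumors excised and weighed at day 17.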

[12] = Total plasma concentration in NOD-SCID mouse at 7.5 mg/kg, ip measured after 90 mins by HPLC/MS/MS analysis; type: ADME, organism-based
Summary of the method: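 A single 7.5 mg/kg i.p. dose given to eight-week-old NOD/SCID mice (n = 4). Blood collected at 90 min. Plasma treated with acetonitrile containing internal standard (1:2) to precipitate protein, centrifuged, and the supernatant analyzed by C18 gradient HPLC-MS/MS in ESI-negative MRM mode. Calibration in spiked blank plasma, linear over 1–1000 nM, LOQ 1 nM. Values are mean ± SEM.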

OPM-2 [13] = assay: Antiproliferative activity against human OPM-2 cells assessed as reduction in cell viability incubated for 48 hrs by propidium iodide staining-based flow cytometric analysis; type: functional; conditions: OPM-2, 48 h
Summary of the method: (§3)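 Myeloma cells kept at low passage in RPMI1640 with 10% heat-inactivated FBS and 2.0 mM glutamine, Mycoplasma-tested, authenticated. Exposed to increasing concentrations of test compound for 48 h. Viable cells counted as propidium iodide-negative by flow cytometry with absolute counts. IC50 = concentration halving proliferation; mean of at least 2 experiments in triplicate.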

RPMI-8226 [14] = assay: Antiproliferative activity against human RPMI-8226 cells assessed as reduction in cell viability incubated for 48 hrs by propidium iodide staining-based flow cytometric analysis; type: functional; conditions: RPMI-8226, 48 h; summary of the method: as §3
U-266 [15] = assay: Antiproliferative activity against human U-266 cells assessed as reduction in cell viability incubated for 48 hrs by propidium iodide staining-based flow cytometric analysis; type: functional; conditions: U-266, 48 h; summary of the method: as §3
[16] = Drug metabolism in NOD-SCID mouse plasma assessed as (1R)-4,4,4-trifluoro-1-((3S,10R,13S,17S)-3-hydroxy-10,13-dimethyl-2,3,4,7,8,9,10,11,12,13,14,15,16,17-tetradecahydro-1H-cyclopenta[a]phenanthren-17-yl)-3-(trifluoromethyl)butane-1,3-diol formation at 7.5 mg/kg, ip measured after 90 mins by HPLC-MS/MS analysis; type: ADME, organism-based; conditions: in vivo, 1.5 h

Estrogen receptor beta (Homo sapiens), sequence (Q92731 whole entry): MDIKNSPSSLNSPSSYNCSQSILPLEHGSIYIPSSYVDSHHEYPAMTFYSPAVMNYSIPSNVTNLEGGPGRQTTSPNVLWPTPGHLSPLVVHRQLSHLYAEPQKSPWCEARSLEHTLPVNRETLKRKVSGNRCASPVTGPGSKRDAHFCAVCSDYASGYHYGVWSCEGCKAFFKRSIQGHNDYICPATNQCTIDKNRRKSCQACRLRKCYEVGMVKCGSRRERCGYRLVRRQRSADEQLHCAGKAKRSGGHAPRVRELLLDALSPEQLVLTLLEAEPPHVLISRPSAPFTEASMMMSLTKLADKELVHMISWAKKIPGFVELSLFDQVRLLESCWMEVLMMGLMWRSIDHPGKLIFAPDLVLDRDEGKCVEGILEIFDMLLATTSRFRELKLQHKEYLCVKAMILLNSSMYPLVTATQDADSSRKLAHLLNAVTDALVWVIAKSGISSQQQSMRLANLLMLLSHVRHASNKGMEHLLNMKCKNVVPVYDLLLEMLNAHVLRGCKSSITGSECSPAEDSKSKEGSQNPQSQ
Fibroblast growth factor 2, sequence (P09038 143-288 limits assumed): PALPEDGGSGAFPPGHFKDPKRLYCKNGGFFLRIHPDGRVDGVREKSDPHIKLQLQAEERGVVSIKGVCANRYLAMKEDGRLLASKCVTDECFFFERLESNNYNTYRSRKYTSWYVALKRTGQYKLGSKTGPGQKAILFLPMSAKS

C[C@]12CC[C@H]3[C@@H](CC=C4C[C@@H](OC(=O)CN)CC[C@@]43C)[C@@H]1CC[C@@H]2[C@H](O)CC(O)(C(F)(F)F)C(F)(F)F
inhibition (KMS-11 [1]): 100%
pIC50 (KMS-11 [2]): 5.64
pKd [3]: 4.52
Activity (OPM-2 [4]): Active
Activity (RPMI-8226 [5]): Active
Activity (U-266 [6]): Active
inhibition [7]: 7.4%
inhibition [8]: 50%
inhibition [9]: 21.4%
inhibition [10]: 71.3%
Activity (KMS-11 [11]): inactive
concentration at 1.5 h [12]: 7.5 nM
pIC50 (OPM-2 [13]): 5.14
pIC50 (RPMI-8226 [14]): 5.14
pIC50 (U-266 [15]): 5.16
Drug metabolism [16]: Metabolite_Detected
